Assay results reported in ChEMBL document CHEMBL3244429, “Antischistosomal effects of 5-(2,4,5-trichlorophenyl)hydantoin and related compounds” (J Med Chem, 1977).
Calls of active or inactive are those of the source. No cut-off for these calls is given here.

How the values were obtained:
Schistosoma mansoni [1] = assay: Antischistosomal activity against Schistosoma mansoni Puerto Rican infected mouse assessed as reduction in live schistosomes at 376 mg/kg/day, through diet for 14 days; format: functional; conditions: 336 h
Summary of the method: (§1)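 Mice carrying a Puerto Rican strain of S. mansoni received drug mixed into a powdered diet for 14 days, with dose expressed as mg/kg per day. The read-out was the reduction in live schistosomes in the infected mice.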

Schistosoma mansoni [2] = assay: Antischistosomal activity against Schistosoma mansoni Puerto Rican infected mouse assessed as infected mouse at 376 mg/kg/day, through diet for 14 days; format: functional; summary of the method: as §1
Schistosoma mansoni [3] = assay: Antischistosomal activity against Schistosoma mansoni Puerto Rican infected mouse assessed as reduction in live schistosomes at 349 mg/kg/day, through diet for 14 days; format: functional; conditions: 336 h; summary of the method: as §1
Schistosoma mansoni [4] = assay: Antischistosomal activity against Schistosoma mansoni Puerto Rican infected mouse assessed as infected mouse at 349 mg/kg/day, through diet for 14 days; format: functional; summary of the method: as §1
Schistosoma mansoni [5] = assay: Antischistosomal activity against Schistosoma mansoni Puerto Rican infected mouse assessed as reduction in live schistosomes at 140 mg/kg/day, through diet for 14 days; format: functional; conditions: 336 h; summary of the method: as §1
[6] = Toxicity in mouse po dosed through diet for 14 days; format: organism-based; conditions: in vivo
Summary of the method: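 Mice infected with a Puerto Rican strain of *Schistosoma mansoni*; drug mixed into a powdered diet and fed orally for 14 days; doses expressed as mg/kg per day.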

Schistosoma mansoni [7] = assay: Antischistosomal activity against Schistosoma mansoni Puerto Rican infected mouse assessed as infected mouse at 140 mg/kg/day, through diet for 14 days; format: functional; summary of the method: as §1
Schistosoma mansoni [8] = assay: Antischistosomal activity against Schistosoma mansoni infected rhesus monkey assessed as temporary egg suppression at 200 mg/kg/day, through gavage for 10 days; format: functional, organism-based
Summary of the method: (§2)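 S. mansoni-infected rhesus monkeys were dosed daily by gavage. Assessment was by egg output over time (temporary suppression) and by the number of live and dead worms remaining in the treated animal.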

Schistosoma mansoni [9] = assay: Antischistosomal activity against Schistosoma mansoni infected rhesus monkey assessed as removal of all worms at 200 mg/kg/day, through gavage for 5 to 10 days; format: functional, organism-based; summary of the method: as §2
Schistosoma mansoni [10] = assay: Antischistosomal activity against Schistosoma mansoni Puerto Rican infected mouse assessed as reduction in live schistosomes at 336 mg/kg/day, through diet for 14 days; format: functional; conditions: 336 h; summary of the method: as §1
Schistosoma mansoni [11] = assay: Antischistosomal activity against Schistosoma mansoni Puerto Rican infected mouse assessed as infected mouse at 336 mg/kg/day, through diet for 14 days; format: functional; summary of the method: as §1
Schistosoma mansoni [12] = assay: Antischistosomal activity against Schistosoma mansoni Puerto Rican infected mouse assessed as infected mouse at 329 mg/kg/day, through diet for 14 days; format: functional; summary of the method: as §1
Schistosoma mansoni [13] = assay: Antischistosomal activity against Schistosoma mansoni Puerto Rican infected mouse assessed as reduction in live schistosomes at 329 mg/kg/day, through diet for 14 days; format: functional; conditions: 336 h; summary of the method: as §1
Schistosoma mansoni [14] = assay: Antischistosomal activity against Schistosoma mansoni Puerto Rican infected mouse assessed as reduction in live schistosomes at 332 mg/kg/day, through diet for 14 days; format: functional; conditions: 336 h; summary of the method: as §1
Schistosoma mansoni [15] = assay: Antischistosomal activity against Schistosoma mansoni Puerto Rican infected mouse assessed as infected mouse at 332 mg/kg/day, through diet for 14 days; format: functional; summary of the method: as §1
Schistosoma mansoni [16] = assay: Antischistosomal activity against Schistosoma mansoni Puerto Rican infected mouse assessed as reduction in live schistosomes at 305 mg/kg/day, through diet for 14 days; format: functional; conditions: 336 h; summary of the method: as §1
Schistosoma mansoni [17] = assay: Antischistosomal activity against Schistosoma mansoni Puerto Rican infected mouse assessed as infected mouse at 305 mg/kg/day, through diet for 14 days; format: functional; summary of the method: as §1
Schistosoma mansoni [18] = assay: Antischistosomal activity against Schistosoma mansoni Puerto Rican infected mouse assessed as infected mouse at 400 mg/kg/day, through gavage for 10 days; format: functional
Schistosoma mansoni [19] = assay: Antischistosomal activity against Schistosoma mansoni Puerto Rican infected mouse assessed as reduction in live schistosomes at 400 mg/kg/day, through gavage for 10 days; format: functional; conditions: po, 240 h
Schistosoma mansoni [20] = assay: Antischistosomal activity against Schistosoma mansoni Puerto Rican infected mouse assessed as reduction in live schistosomes at 78 mg/kg/day, through diet for 14 days; format: functional; conditions: 336 h; summary of the method: as §1
Schistosoma mansoni [21] = assay: Antischistosomal activity against Schistosoma mansoni Puerto Rican infected mouse assessed as infected mouse at 78 mg/kg/day, through diet for 14 days; format: functional; summary of the method: as §1
Schistosoma mansoni [22] = assay: Antischistosomal activity against Schistosoma mansoni Puerto Rican infected mouse assessed as infected mouse at 302 mg/kg/day, through diet for 14 days; format: functional; summary of the method: as §1
Schistosoma mansoni [23] = assay: Antischistosomal activity against Schistosoma mansoni Puerto Rican infected mouse assessed as reduction in live schistosomes at 302 mg/kg/day, through diet for 14 days; format: functional; conditions: 336 h; summary of the method: as §1

Compound CC1(c2ccc(Cl)c(Cl)c2)NC(=O)NC1=O (stereo unspecified) has an inhibition in vivo at 376 mg/kg/day (Schistosoma mansoni [1]) of 38% and an Activity (Schistosoma mansoni [2]) of 100%.
Cc1cc(Cl)c(Cl)cc1C1(C)NC(=O)NC1=O (stereo unspecified) showed an inhibition in vivo at 349 mg/kg/day (Schistosoma mansoni [3]) of 48% and an Activity (Schistosoma mansoni [4]) of 100%.
Work on CCN(CC)CCNc1ccc(C)c2sc3ccccc3c(=O)c12.Cl [LUCANTHONE HYDROCHLORIDE] yielded an inhibition in vivo at 140 mg/kg/day (Schistosoma mansoni [5]) of 71%, an MTD at 336 h [6] of 140 mg/kg and an Activity (Schistosoma mansoni [7]) of 90%.
For O=C1NC(=O)C(c2cc(Cl)c(Cl)cc2Cl)N1 (stereo unspecified) [listing 1 of 2 here], the inhibition (Schistosoma mansoni [8]) was “Dose-dependent effect” and the inhibition (Schistosoma mansoni [9]) was “Active”.
In the case of CN1C(=O)C(c2cc(Cl)c(Cl)cc2Cl)N(C)C1=O (stereo unspecified), the inhibition in vivo at 336 mg/kg/day (Schistosoma mansoni [10]) is reported as 88% and the Activity (Schistosoma mansoni [11]) is reported as 83%.
For O=C1NC(=O)C(c2ccc(Cl)c(Cl)c2)N1 (stereo unspecified), the Activity (Schistosoma mansoni [12]) was 100% and the inhibition in vivo at 329 mg/kg/day (Schistosoma mansoni [13]) was 0%.
In the case of Cc1c(Cl)ccc(C2(C)NC(=O)NC2=O)c1Cl (stereo unspecified), the inhibition in vivo at 332 mg/kg/day (Schistosoma mansoni [14]) is reported as 26% and the Activity (Schistosoma mansoni [15]) is reported as 100%.
O=C1NC(=O)C(c2c(Cl)ccc(Cl)c2Cl)N1 (stereo unspecified) gave an inhibition in vivo at 305 mg/kg/day (Schistosoma mansoni [16]) of 0% and an Activity (Schistosoma mansoni [17]) of 100%.
Compound O=C1NC(=O)C(c2cc(Cl)c(Cl)cc2Cl)N1 (stereo unspecified) [listing 2 of 2 here] has an Activity (Schistosoma mansoni [12]) of 67%, an Activity (Schistosoma mansoni [18]) of 100% and an inhibition in vivo at 329 mg/kg/day (Schistosoma mansoni [13]) of 80%. It also gave an inhibition in vivo at 400 mg/kg/day (Schistosoma mansoni [19]) of 0%.
CN(C)CCCN1C(=O)NC(c2cc(Cl)c(Cl)cc2Cl)C1=O (stereo unspecified) showed an inhibition in vivo at 78 mg/kg/day (Schistosoma mansoni [20]) of 0%, an MTD at 336 h [6] of 78 mg/kg and an Activity (Schistosoma mansoni [21]) of 100%.
O=C1NC(=O)C(c2ccc(Cl)cc2Cl)N1 (stereo unspecified) gave an Activity (Schistosoma mansoni [22]) of 100% and an inhibition in vivo at 302 mg/kg/day (Schistosoma mansoni [23]) of 36%.
